Measurements: the RNAGym collection of RNA variant scans (doi:10.1126/science.aae0568)
Fewer inactive variants are shown than the library holds.

B1: tRNA (parent)
chain: GUUCCGUUGGCGUAAUGGUAACGCGUCUCCCUCCUAAGGAGAAGACUGCGGGUUCGAGUCCCGUACGGAACG

Variants of: B1
Assay: yeast fitness relative to wild type (ratio to wild type); higher = fitter; tRNA-Arg(CCU), competitive growth, 37 C, YPD
Method in brief: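 Genotype frequency changes were the basis for Darwinian fitness relative to wild type. The frequencies came from 100-nucleotide paired-end sequencing of gene amplicons from the start population and each end population of pooled yeast strains with tRNA-Arg(CCU) gene variants at the native locus. Competition ran in YPD at 37°C for 24 hours in six replicates, genotypes needed ≥ 100 starting reads, and estimates < 0.5 were set to 0.5.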

Variant	yeast fitness
C11A G50A	0.651
C11A C61G	≤ 0.5
C11A C27A A70G	≤ 0.5
C11G C24G C27A U28C C66U	≤ 0.5
C11A A21C C30U C66U	0.539
C11G A15G U26G C66U	≤ 0.5
C11U A14C C30G A40G C49A G68A	0.537
C11A C31G A42U G67A	≤ 0.5
G10C G58C G67A	≤ 0.5
C11A A14G A15G C22A G23A C33A G38C A70U	≤ 0.5
C11G C66A A69U	≤ 0.5
C11G A42U C66G G67U	≤ 0.5
C11A C29U C46U G67C A69U	≤ 0.5
C11G A21U U26C U47C G68C	≤ 0.5
C11G U54C C62U	≤ 0.5
C11G C30U C31G C33G A37U U64A	≤ 0.5
C11A G12A G25A	0.604
C11G G41C C55U G58A	≤ 0.5
C11A U16C G18C A20G A45C A57C G68C	≤ 0.5
C11A G44C G56A C66U	0.552
C11G C61U G68A	≤ 0.5
C11G A20U A45C	≤ 0.5
C11G U32A A37C G39A A43G U54C C62G	≤ 0.5
C11A C49U C61U	≤ 0.5

Variant	yeast fitness
C11A U16A C29G A42C G51A	≤ 0.5
C11G G25A A45C	≤ 0.5
C11G A36C U47C C49U A69C	≤ 0.5
C11A C46G A65G	≤ 0.5
C11G G38C C55U C61G	≤ 0.5
C11G C29G G38A G44A C46U C62A	≤ 0.5
C11G C24G C49U	≤ 0.5
C11G C29U C34U G68C	≤ 0.5
C11A A20U C22U	0.552
C11G G41A U53C	≤ 0.5
C11G U16C C27G C61U	0.545
C11A G39C C62U	≤ 0.5
C11G C55G	0.594
C11G A42U A43C	≤ 0.5
C11G U28C U54C G58A	0.53
C11A A36G A43C G48A	0.558
C11G C24U U35A	0.622
C11G G56A	0.721
C11G U16C C22U G68U	≤ 0.5
G10C U13A A14G A20G C22A C24G G52C	≤ 0.5
C11U A14G A65U G68A	0.617
C11A A15C C24G U59A	≤ 0.5
C11G A20C G23A G52C C61U	0.662
C11G C22G C66A A69U	0.533

Variant	yeast fitness
C11A G38U C66A	≤ 0.5
C11G G17A A20U C33G A43C C61G A65G	≤ 0.5
C11G C29U A36C A42G C46G	≤ 0.5
C11A U19G A36G C49A G68C	≤ 0.5
C11A A21U C66U	≤ 0.5
C11G C24U U28C C55G	≤ 0.5
C11G U13C G58C A69U	≤ 0.5
C11A C27G U35A A43U U54C A65G	0.659
C11G C24U C49U	≤ 0.5
C11A C22U U35C	≤ 0.5
C11A C33U A43U	0.532
C11G A15C C24G C46A	0.546
C11G C29U C34U G51C C66U	≤ 0.5
C11G A20C C49A U54G	≤ 0.5
C11G A15C	0.528
C11A U16C G18C U35C A45C A57C G68C	0.515
C11A U26C C29G C31U G48A	≤ 0.5
C11U A14G C27U C31U A36C G44C A45G G56C	≤ 0.5
C11G C27G A42C A45C	≤ 0.5
C11G A37U C46U G63U	≤ 0.5
C11G G12C	0.7
C11A G23C A42C A43C	≤ 0.5
C11A C27U C31U C34G A40G G63C	≤ 0.5
C11G C34U C55G	0.689

Variant	yeast fitness
C11G A37U	≤ 0.5
C11G C31U	0.632
C11A C27G C33U G56A C61G	≤ 0.5
G10C U35G A43C U47C C55U A69C	0.574
C11G A14U U19A G25A C34U C60U G68A	0.517
C11A C31G	0.592
C11A A69U	0.734
G10C G58A C66G	≤ 0.5
C11A C30U C49A A69U	≤ 0.5
C11A C27U G44C	0.572
G10C G44U	0.587
C11A A43G C46G A65U	≤ 0.5
C11A C27G C30G G44C	0.538
G10U U13A	0.675
C11G A36U A40C	0.612
C11G G12A A42U C61A A65U	0.528
C11A A20G C22G C49G G68C A69C	≤ 0.5
C11G G58A A70G	0.659
G10C U26A A70U	0.622
C11A C46U G48A C55U U59A	≤ 0.5
C11G G12A C27U A43G	≤ 0.5
C11G C30A	0.588
C11G C31U G41C	≤ 0.5
C11G G18C A21G A40U A70U	0.509

Variant	yeast fitness
C11G A20G A43U U47A A65U G67C	≤ 0.5
C11G C24U G67A	≤ 0.5
C11G A15U G58U C66A A70C	≤ 0.5
C11G C30U A37C C46U	0.664
C11A A36G C49G A70G	0.584
C11A C29U C34G A36G	0.607
C11A C22G G67A G68C	≤ 0.5
C11A A37U C62A C66U	≤ 0.5
C11A C29U A57C	0.732
C11G C29U C34U C62A C66U	0.565
C11A A36G A43U	≤ 0.5
C11A A57G	0.655
C11A C27G C61G	0.52
C11G A57U C66U	≤ 0.5
C11G A15U A65C	0.544
C11G U16C C27G	≤ 0.5
C11A G52C G67A	≤ 0.5
G10C U19A A37C G50U	0.526
C11A C27G C62U G68A	≤ 0.5
C11G U32A A37C G39A A43G G58C C60A C62U	≤ 0.5
C11A G17C U47A G68C	≤ 0.5
C11A A15C C24A C27A G41C	0.583
G10C U47G C55U A70G	≤ 0.5
C11G U16G G38C U54A C66A	0.648

Variant	yeast fitness
C11G U32G U54A U59A G67A	≤ 0.5
C11A G17C A36G G41C A45G C49U	≤ 0.5
C11A A15G C22G C61U	≤ 0.5
C11A C46U U64C	≤ 0.5
G10C U16C C22A C33A	≤ 0.5
C11A U35A C61U C62U C66A	≤ 0.5
C11G G67A	0.635
C11G C49G C66A G67U	≤ 0.5
C11A A21U C34A	≤ 0.5
C11A A36C A42G U47C G67A	≤ 0.5
C11G A14G G17A A37G G48C C62U C66G A70G	≤ 0.5
C11A C31G C62G	0.506
C11U A14G G23A	0.504
C11A U47A A70C	≤ 0.5
C11A C34A U47A C61G	≤ 0.5
C11G G18A G23A C60G	≤ 0.5
C11G C30A G44C G52C U64G	≤ 0.5
C11A U13A C31G C55U	≤ 0.5
C11G A21U C30A G44A G52C A65U	0.507
C11G C24U G68C	0.523
C11A C34G U35G G39A	≤ 0.5
C11A U19A C29A U32A U54C C55G C60G A70U	≤ 0.5
C11A G52C C66U A69C	≤ 0.5
C11G A42U A65G C66G G68A	≤ 0.5

Variant	yeast fitness
C11G U13A	1.03
C11G U13G	0.599
C11G A21G C31G	≤ 0.5
C11G A37C A45U G68C	≤ 0.5
C11A A42C	0.606
C11G U32C	0.597
C11G C22U A36C G52C C66U	≤ 0.5
G10C U19A C31G A42G	0.627
C11G C34U A42C C66A	≤ 0.5
C11G U19C A40G C66G A69U	≤ 0.5
C11A A15U A20C	≤ 0.5
C11G A21U A42U	≤ 0.5
C11G C31U G67C	0.632
C11A C30U A45C	≤ 0.5
G10C U32C A42C A65C C66G	0.614
C11A C30U A42C	≤ 0.5
C11G G23C G39A	0.525
C11G C33U A36G C55U	≤ 0.5
C11A A21C C31A C55U G68C	≤ 0.5
C11G G17A A37U A70G	≤ 0.5
C11G A21U G68C	≤ 0.5
G10U A42U	0.775
C11G G12A C22U G44A	≤ 0.5
